Laboratory results as given in ChEMBL document CHEMBL4689842, “EUbOPEN Chemogenomics Library wave 1” (2021).
“And” between values parts separate entries of the source, which are not always exact repeats. Identical values can stand only once.

Test system: Fibroblast
Test: Multiplex assay against human fibroblast
Type: toxicity, cell-based
Procedure, shortened: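 Values for tubulin, mitochondrial-mass and membrane-permeability phenotypes are per cents of cells with healthy nuclei. These cells were identified by CellPathfinder machine-learning gating of live cells that had been stained at seeding with Hoechst33342, BioTracker Green Microtubule Cytoskeleton Dye, MitoTracker Red and Annexin V Alexa Fluor 680 and imaged on a CQ1 microscope at 37°C and 5% CO2 after compound addition. The gating first set Hoechst high-intensity objects apart from normal cells, then split normal cells into healthy, pyknosed or fragmented nuclei, and pyknosed cells into mitotic or apoptotic.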

[1] = 12 h, 1 µM, compound concentration 1 uM, replicate 1
[2] = 12 h, 1 µM, compound concentration 1 uM, replicate 2
[3] = 12 h, 10 µM, compound concentration 10 uM, replicate 1
[4] = 12 h, 10 µM, compound concentration 10 uM, replicate 2
[5] = 24 h, 1 µM, compound concentration 1 uM, replicate 1
[6] = 24 h, 1 µM, compound concentration 1 uM, replicate 2
[7] = 24 h, 10 µM, compound concentration 10 uM, replicate 1
[8] = 24 h, 10 µM, compound concentration 10 uM, replicate 2

With `CCC1=C[C@@H]2C[N@](C1)Cc1c([nH]c3ccccc13)[C@@](C(=O)OC)(c1cc3c(cc1OC)N(C)[C@H]1[C@@](O)(C(=O)OC)[C@H](OC(C)=O)[C@]4(CC)C=CCN5CC[C@]31[C@@H]54)C2.O=C(O)C(O)C(O)C(=O)O.O=C(O)C(O)C(O)C(=O)O` [VINORELBINE TARTRATE] the “Population Apoptotic (%)” value [1] was 63% and 65%, the “Population Fragmented Nuclei (%)” value [1] was 27% and 51% and the “Population Healthy Nuclei (%)” value [1] was 48% and 34%. For the same compound, the “Population Hoechst High Intensity Objects (%)” value [1] was 16% and 26%, the “Population Mitochondria Different-Phenotype (%)” value [1] was 14% and 9% and the “Population Mitotic Cells (%)” value [1] was 36% and 34%. The “Population Normal (%)” value [1] was 83% and 73%, the “Population Pyknosed Nuclei (%)” value [1] was 23% and 14% and the “Population Tubulin-Different-Phenotype (%)” value [1] was 8% and 4%. For the same compound, the “Total Cell Count” value [1] was 151 and 452, the “Population Apoptotic (%)” value [2] was 100% and 80% and the “Population Fragmented Nuclei (%)” value [2] was 79% and 75%. For the same compound, the “Population Healthy Nuclei (%)” value [2] was 18% and 15%, the “Population Hoechst High Intensity Objects (%)” value [2] was 44% and 38% and the “Population Membrane Permeable-Phenotype (%)” value [2] was 22% and 0%. For the same compound, the “Population Mitochondria Different-Phenotype (%)” value [2] was 0%, the “Population Mitotic Cells (%)” value [2] was 0% and 20% and the “Population Normal (%)” value [2] was 55% and 61%. The “Total Cell Count” value [2] was 86 and 94, the “Population Apoptotic (%)” value [3] was 67% and 68% and the “Population Fragmented Nuclei (%)” value [3] was 46% and 27%. The “Population Healthy Nuclei (%)” value [3] was 39% and 50%, the “Population Hoechst High Intensity Objects (%)” value [3] was 18% and the “Population Membrane Permeable-Phenotype (%)” value [3] was 6% and 4%. For the same compound, the “Population Mitochondria Different-Phenotype (%)” value [3] was 13% and 6%, the “Population Mitotic Cells (%)” value [3] was 32% and 31% and the “Population Normal (%)” value [3] was 81%. The “Population Pyknosed Nuclei (%)” value [3] was 13% and 22%, the “Population Tubulin-Different-Phenotype (%)” value [3] was 3% and the “Total Cell Count” value [3] was 353 and 227. The “Population Apoptotic (%)” value [4] was 50% and 60%, the “Population Fragmented Nuclei (%)” value [4] was 59% and 69% and the “Population Healthy Nuclei (%)” value [4] was 31% and 24%. For the same compound, the “Population Hoechst High Intensity Objects (%)” value [4] was 32% and 26%, the “Population Membrane Permeable-Phenotype (%)” value [4] was 17% and 0% and the “Population Mitochondria Different-Phenotype (%)” value [4] was 17% and 10%. For the same compound, the “Population Mitotic Cells (%)” value [4] was 50% and 40%, the “Population Normal (%)” value [4] was 67% and 73% and the “Population Pyknosed Nuclei (%)” value [4] was 8% and 6%. For the same compound, the “Population Tubulin-Different-Phenotype (%)” value [4] was 13% and 0%, the “Total Cell Count” value [4] was 107 and 111 and the “Population Apoptotic (%)” value [5] was 73% and 63%. For the same compound, the “Population Fragmented Nuclei (%)” value [5] was 54% and 33%, the “Population Healthy Nuclei (%)” value [5] was 31% and 50% and the “Population Hoechst High Intensity Objects (%)” value [5] was 25% and 18%. For the same compound, the “Population Mitochondria Different-Phenotype (%)” value [5] was 8% and 7%, the “Population Mitotic Cells (%)” value [5] was 26% and 36% and the “Population Normal (%)” value [5] was 74% and 81%. The “Population Pyknosed Nuclei (%)” value [5] was 13% and 16%, the “Population Tubulin-Different-Phenotype (%)” value [5] was 4% and 3% and the “Population Fragmented Nuclei (%)” value [6] was 76% and 77%. For the same compound, the “Population Healthy Nuclei (%)” value [6] was 20% and 15%, the “Population Hoechst High Intensity Objects (%)” value [6] was 44% and 34% and the “Population Mitochondria Different-Phenotype (%)” value [6] was 22% and 9%. The “Population Mitotic Cells (%)” value [6] was 100% and 40%, the “Population Normal (%)” value [6] was 55% and 65% and the “Population Pyknosed Nuclei (%)” value [6] was 2% and 6%. The “Population Tubulin-Different-Phenotype (%)” value [6] was 22% and 9%, the “Total Cell Count” value [6] was 77 and 110 and the “Population Apoptotic (%)” value [7] was 77% and 75%. For the same compound, the “Population Fragmented Nuclei (%)” value [7] was 48% and 27%, the “Population Healthy Nuclei (%)” value [7] was 35% and 54% and the “Population Hoechst High Intensity Objects (%)” value [7] was 26% and 19%. The “Population Membrane Permeable-Phenotype (%)” value [7] was 5% and 4%, the “Population Mitochondria Different-Phenotype (%)” value [7] was 9% and 2% and the “Population Mitotic Cells (%)” value [7] was 22% and 25%. For the same compound, the “Population Normal (%)” value [7] was 73% and 80%, the “Population Pyknosed Nuclei (%)” value [7] was 15% and 18% and the “Population Tubulin-Different-Phenotype (%)” value [7] was 3% and 1%. For the same compound, the “Total Cell Count” value [7] was 394 and 248, the “Population Fragmented Nuclei (%)” value [8] was 60% and 80% and the “Population Healthy Nuclei (%)” value [8] was 31% and 17%. The “Population Hoechst High Intensity Objects (%)” value [8] was 37% and 27%, the “Population Membrane Permeable-Phenotype (%)” value [8] was 10% and 0% and the “Population Mitochondria Different-Phenotype (%)” value [8] was 10% and 0%. The “Population Normal (%)” value [8] was 62% and 72%, the “Population Tubulin-Different-Phenotype (%)” value [8] was 0% and the “Total Cell Count” value [8] was 103 and 151.
